Test results as given in publication PMC9305466 (British Journal of Clinical Pharmacology, 2022).

Assays:
JAK1 = details: GS‐829845 vs filgotinib; cited from earlier work
[1] = phase 1 studies; cited from earlier work
[2] = test system: subjects with rheumatoid arthritis (RA); assay: Exposure-safety analysis; format: in vivo, human; details: up to week 52; for exposures (AUC0‐24) by presence or absence of the five most frequent TEAEs: nausea, nasopharyngitis, upper respiratory tract infection, headache, hypertension
Procedure, shortened: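 Individual parent and metabolite exposures came from population PK models and were analysed separately for each analyte. Data were pooled from all five studies across all doses. Data collected after rerandomization and a switch of treatment group were excluded. Exposures were compared between subjects with and without each event (serious TEAEs, serious infections). Cmax was also evaluated.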

[3] = cited from earlier work; for effect of moderate hepatic impairment on exposure (AUC and C max): compared with matched healthy controls
[4] = test system: subjects with moderately to severely active rheumatoid arthritis (RA); assay: Exposure-efficacy analysis; format: in vivo, human; details: week 12; filgotinib 100 mg group
Procedure, shortened: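 Individual exposures came from population PK models (nonlinear mixed-effects), built separately for parent and active metabolite. Parent and metabolite exposures were combined as AUCeff, weighted by relative JAK1 inhibition potency. Data were pooled from 3 phase 3 and 2 phase 2 studies: dosed subjects with ≥1 PopPK parameter, plus placebo at week 12. Binary response was fit by nonlinear logistic (Emax on logit) regression, with Clopper-Pearson binomial CIs.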

[5] = test system: JAK1‐related interleukin‐6 (IL‐6)‐induced phosphorylated signal transducer and activator of transcription 1 (pSTAT1); details: cited from earlier work

Structure (SMILES) | potency relative to the parent (JAK1 preferential inhibitor), fold less potent (JAK1) | half‐life [1] | exposures (AUC0‐24) by presence or absence of the five most frequent TEAEs [2] | serious TEAEs and serious infections against exposures [2] | exposure in elderly subjects (≥75 years) compared with younger subjects [3] | exposure in subjects with severe renal impairment (RI), fold higher [3] | effect of moderate hepatic impairment on exposure (AUC and C max) [3] | ACR20 response rate [4] | maximum inhibition of pSTAT1 ([5]; plateaued at or above 200 mg total daily dose) | intermediate inhibition of pSTAT1 ([5]; total daily dose of 100 mg)
Nc1nc2cccc(-c3ccc(CN4CCS(=O)(=O)CC4)cc3)n2n1 [GS‐829845] | approximately 10 fold | approximately 19 hours | similar | no exposure‐driven patterns were present | 1.33 fold | 2.74 fold | no clinically relevant effect | – | – | –
O=C(Nc1nc2cccc(-c3ccc(CN4CCS(=O)(=O)CC4)cc3)n2n1)C1CC1 [filgotinib] | – | ~7 h | similar | no exposure‐driven patterns were present | 1.45 fold | 1.54 fold | no clinically relevant effect | approximately 70% | ~ 78% | ~ 47%
